Screens: PubChem BioAssay, several laboratories
TLR4 MyD88 comp: inhibitors of TLR4-MyD88 association in cells, primary screen, cell-based, HeLa CL3-4, BLA complementation, FRET ratio. hit rate 0.18% among 200,000. HeLa CL3-4 TLR4/MyD88 BLA complementation. inhibition, % at 8.4 µM. Toll-like receptor 4 (Homo sapiens) + Myeloid differentiation primary response protein …; in the data active = inhibition above about 25%;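 note: 0% = vehicle and 100% = reference inhibitor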
Target sequence (O00206 whole entry, looked up): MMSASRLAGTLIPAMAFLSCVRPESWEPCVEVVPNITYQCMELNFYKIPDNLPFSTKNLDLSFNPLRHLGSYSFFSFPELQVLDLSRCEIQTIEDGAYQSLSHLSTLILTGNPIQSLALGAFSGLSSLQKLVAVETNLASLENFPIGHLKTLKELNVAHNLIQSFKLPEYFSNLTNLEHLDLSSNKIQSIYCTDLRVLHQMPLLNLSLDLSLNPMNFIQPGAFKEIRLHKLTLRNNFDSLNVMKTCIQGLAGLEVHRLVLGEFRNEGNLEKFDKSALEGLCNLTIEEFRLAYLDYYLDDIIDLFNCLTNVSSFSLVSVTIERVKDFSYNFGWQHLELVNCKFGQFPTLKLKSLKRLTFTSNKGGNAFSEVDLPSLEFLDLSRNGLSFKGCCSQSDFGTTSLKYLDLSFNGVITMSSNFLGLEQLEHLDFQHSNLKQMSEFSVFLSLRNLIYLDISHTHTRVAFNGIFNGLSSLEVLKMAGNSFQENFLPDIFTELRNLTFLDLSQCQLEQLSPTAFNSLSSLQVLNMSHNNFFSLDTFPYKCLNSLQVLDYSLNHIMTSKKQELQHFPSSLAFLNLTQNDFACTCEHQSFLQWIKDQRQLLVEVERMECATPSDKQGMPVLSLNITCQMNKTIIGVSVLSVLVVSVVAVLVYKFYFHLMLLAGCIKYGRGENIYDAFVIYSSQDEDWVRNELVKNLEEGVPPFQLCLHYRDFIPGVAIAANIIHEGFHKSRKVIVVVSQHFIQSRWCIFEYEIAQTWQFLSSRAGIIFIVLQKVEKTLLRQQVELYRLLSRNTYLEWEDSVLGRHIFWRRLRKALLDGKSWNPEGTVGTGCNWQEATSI
Target sequence (Q99836 whole entry, looked up): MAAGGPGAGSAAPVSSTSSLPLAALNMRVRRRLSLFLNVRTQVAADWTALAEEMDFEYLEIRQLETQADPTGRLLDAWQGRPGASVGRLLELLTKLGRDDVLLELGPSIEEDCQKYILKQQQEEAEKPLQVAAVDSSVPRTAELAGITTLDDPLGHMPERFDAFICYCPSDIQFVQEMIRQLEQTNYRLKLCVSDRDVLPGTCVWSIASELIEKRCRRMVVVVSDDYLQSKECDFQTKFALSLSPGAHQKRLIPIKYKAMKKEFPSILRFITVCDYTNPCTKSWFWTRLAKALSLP
CHOP inh: inhibitors of CHOP promoter induction, primary screen, cell-based, unfolded protein response, luciferase reporter | AID 2732, 2010 | hit rate 3.8% among 220,000 | CHO-K1 CHOP-promoter luciferase, tunicamycin-induced, 15-18 h | inhibition, % at 10 µM;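 active = compounds that reduced the stress-induced luciferase reporter signal by more than about 70% of percent inhibition, limit read from the data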;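 note: 0% = tunicamycin plus vehicle and 100% = wells without tunicamycin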
TLR9-MyD88 inh: inhibitors of TLR9-MyD88 association in cells, primary screen, cell-based, CHO, BLA complementation, fluorescence | CCF4 FRET ratio | inhibition, % at 4.98 µM | hit rate 0.21% among 340,000;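 active = inhibition above the mean over all tested compounds plus 3 SD, cut at about 21% in these data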;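 note: 0% = DMSO only wells and 100% = clavulanate BLA inhibitor control wells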
NOD2-RIPK2 inh: NOD2-RIPK2 binding disruptors in cells, primary screen, fluorescence, CHO cells, BLA complementation. AID 624267, 2012. inhibition, % at 4.98 µM. hit rate 0.38% among 360,000. Receptor-interacting serine/threonine-protein kinase 2 (Homo sapiens), O43353. CCF4 ratio; in the data active = inhibition above about 21%;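 note: 0% = vehicle only and 100% = reference blocker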
UPR XBP1 act: activators of adaptive XBP1 UPR arm, primary screen, cell-based, CHO-XBP1 luciferase reporter, luminescence, uHTS | IRE1-XBP1 UPR activation; percent of tunicamycin response, DMSO as zero | activation, % at 20 µM | hit rate 0.33% among 330,000 | AID 463104, 2010;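 active = versus positive control, 20 µM dose yields 30% or more activation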;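 note: 100% = tunicamycin at 10 µg/mL and 0% = DMSO only wells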
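Signal: luciferase luminescence; Assay system: CHO-XBP1 luciferase reporter cells; Amount: one thousand reporter cells per well; Dosing: 20 µM single concentration, DMSO 1%; Benchmarks: high control tunicamycin 10 µg/mL final, low control DMSO vehicle only; Schedule: 6 h compound exposure at 37 °C, 5% CO2; Evaluation: percent activation relative to tunicamycin reference.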
UPR CHOP act: activators of apoptotic CHOP UPR arm, primary screen, cell-based, CHO-CHOP luciferase reporter, luminescence, uHTS | UPR activation; percent of tunicamycin response over DMSO baseline | activation, % at 10 µM | hit rate 0.34% among 330,000 | AID 449763, 2010;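 active = at 10 µM dose, activation of 40% or more, normalized to positive control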;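 note: 100% = tunicamycin at 10 µg/mL and 0% = DMSO alone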
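Material: CHO-CHOP cells, stable luciferase reporter of PERK-eIF2a-CHOP signalling; quantity: 500 reporter cells seeded per well; buffer or medium: F12 medium containing 10% fetal bovine serum; compound: one dose, 10 µM in 0.5% DMSO; incubation: 6 h compound treatment, 37 °C; measured by: Steady-Glo luciferase luminescence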
Active calls of the source: *; · = not tested or not shown. The full list was thinned out, with hits kept by preference.

SMILES	TLR4 MyD88 comp	CHOP inh	TLR9-MyD88 inh	NOD2-RIPK2 inh	UPR XBP1 act	UPR CHOP act
c1csc(CSc2nc3ccccc3s2)c1	-1	86*	8	9	2	3
O=C(CCCOc1ccc(Cl)cc1Cl)NCCCO	-5	32	-18	-1	-1	0
O=C(CN(c1ccc(Cl)c(C(F)(F)F)c1)S(=O)(=O)c1ccccc1)N/N=C/c1cccc2c1OCCO2	-3	73*	2	-15	-2	1
CC1C(=O)c2ccccc2CC1C(=O)O (stereo not given)	·	·	-9	2	·	·
CCCCCCC(=O)N/N=C/c1ccc(Br)cc1	1	93*	10	1	-1	2
CC(C)CNC(=O)C1(C)CCCN1C(=O)CCc1cccs1 (stereo not given)	·	·	·	-18	·	·
Cc1ccc(Nc2nc(-c3cccnc3)nc3ccccc23)cc1	·	8	-7	-10	-1	2
COc1cc(OC)cc(-c2noc([C@@H]3O[C@H](CO)[C@H](O)[C@H](O)[C@H]3O)n2)c1	·	·	·	4	·	·
C=CCn1c(SCC(=O)Nc2cccc(S(N)(=O)=O)c2)nnc1C1CCCCC1	·	·	-8	-10	0	-2
O=C1NC(Cc2ccc(O)cc2)c2nc3ccccc3c(=O)n2-c2ncccc21 (stereo not given)	·	·	-3	-20	·	·
Cc1ccc(NC(=O)c2cc(C)n(-c3ccccc3)c2C)cc1	5	72*	-1	-9	-5	-8
O=C(CSc1nc2ccccc2c(=O)n1Cc1ccc(F)cc1)NCc1cccs1	1	82*	-2	-15	-1	-1
CC(=O)Nc1cc2c3ccccc3n(C)c2cc1[N+](=O)[O-]	·	·	-8	-9	·	·
O=C1/C(=C/N(C(=O)c2ccco2)c2ccc(Br)cc2)Sc2ccccc21	-15	90*	18	-5	-6	-2
COc1ccc(-c2nc3c(C)cc(Br)cn3c2CC2CCCCC2)cc1OC	·	·	·	2	·	·
O=C(NCc1nnnn1-c1ccc(F)cc1)c1ccc2c(c1)OCO2	·	·	3	7	·	·
COc1ccc(-c2nc3c(c(=O)[nH]c(=O)n3Cc3ccccc3)n2C)cc1	-3	20	-5	-11	2	-1
N#Cc1ccc(S(=O)(=O)N2CCN(C(=O)c3cn(-c4ccccc4)nc3-c3cccnc3)CC2)cc1	·	·	1	-11	·	·
Cc1oc(-c2ccc3c(c2)OCCO3)cc1C(=O)O	-7	72*	0	-11	-6	-7
Cc1ccc(-n2c(SCC(=O)NCc3ccco3)nc3sc4c(c3c2=O)CC(C)(C)SC4)cc1	-12	9	-6	-5	-1	0
CCN(Cc1cnn(C)c1)C(=O)c1ccc2nc(Cc3ccccc3F)oc2c1	·	·	0	14	·	·
CCCCCCCCOC(=O)c1ccc(N)cc1	4	76*	-20	-2	-2	2
CC(=O)N1c2ccc(Cl)cc2C2C=CCC2C1c1cccc2ccccc12 (stereo not given)	8	85*	0	20	·	·
O=[N+]([O-])c1ccc(C(=S)N2CCN(c3ccc(F)cc3)CC2)cc1	-6	7	4	-15	25	-1
CCc1ccc(OCC(=O)NC(=S)Nc2cccc(CO)c2)c(Br)c1	-7	83*	8	-3	1	2
SMILES	TLR4 MyD88 comp	CHOP inh	TLR9-MyD88 inh	NOD2-RIPK2 inh	UPR XBP1 act	UPR CHOP act
COC(=O)c1ccc(OCC(O)CN(CC(C)C)CC(C)C)cc1 (stereo not given)	10	87*	5	-5	-3	-2
Cc1ccc(C)c(N=Nc2ccc(O)c3ncccc23)c1	7	103*	1	-2	-6	13
CS(=O)(=O)N(Cc1ccc(C(=O)Nc2ccccc2Sc2ccccc2)cc1)c1ccccc1	2	77*	-13	-3	-2	-2
CCCOc1cc(C)c(S(=O)(=O)n2ccc(C)n2)cc1C	3	93*	6	-8	-5	2
COc1ccc(OC)c(NC(=O)CSc2nc(N3CCOCC3)nc(N3CCOCC3)n2)c1	·	·	-2	12	-1	-2
CCOC(=O)c1c(-c2ccc(C)o2)csc1NC(=O)CN1CCOCC1	0	7	-9	0	6	0
CCCOc1ccc(F)cc1-c1cc(C(=O)NCc2cccc(Cl)c2)[nH]n1	·	·	·	5	·	·
COc1ccc(S(=O)(=O)NC2CCCCC2)cc1C	5	83*	-11	-11	-3	-2
COc1ccccc1C(=O)Oc1ccc(C(C)(C)C)cc1	1	75*	-8	-11	0	4
Cc1oc(-c2ccc3c(c2)OCCO3)cc1C(=O)NCC(=O)O	8	30	-6	-5	-1	4
O=C(Cn1cc2c(n1)CCCC2)NC1CCN(Cc2ccccc2)CC1	14	82*	12	6	1	1
O=C(N/N=C/c1cc(Cl)cc([N+](=O)[O-])c1O)NC12CC3CC(CC(C3)C1)C2	-25	81*	-6	1	0	2
CSc1nc(-c2ccc(Cl)cc2)nn1S(=O)(=O)c1ccccc1	9	33	-11	-4	8	8
CCc1ccc(C(=O)c2cncc(Br)c2)cc1	-8	74*	6	-2	1	2
C/C(=N\N)c1c(-c2ccccc2)c2cc(C)ccc2[nH]c1=O	·	-1	12	-9	0	0
O=C(COC(=O)CC12CC3CC(CC(Br)(C3)C1)C2)NC(=O)NCc1ccco1	-9	71*	-3	1	-3	-2
CCN1C(=O)C(CC(=O)Nc2ccc(Br)cc2)N(CCCc2ccccc2)C1=S (stereo not given)	0	89*	3	7	4	0
FC(F)(F)c1cc(-c2ccc(Cl)cc2)nc(NCc2cccnc2)n1	6	89*	0	-1	0	1
CC(=O)C1=CCC(c2ccc(Cl)c(Cl)c2)N(S(=O)(=O)c2ccc(C)cc2)C1 (stereo not given)	·	·	·	-8	·	·
CCOC(=O)/C=C/C(=O)OCC(=O)Nc1ccc(Cl)cn1	0	-19	2	-4	-6	-3
N#C/C(=C\c1c[nH]c2ccccc12)C(=O)c1ccc(O)c(O)c1	·	-1	·	·	·	·
